Screening results as filed in PubChem.
Compounds with a hit are over-represented: about 2.7% of the library has one in this group of screens.
OX1R antag-1: OX1R (HCRTR1) antagonists, primary screen, fluorescence, CHO/OX1R cells, Fluo-8 calcium, orexin A; Orexin/Hypocretin receptor type 1 (Homo sapiens), O43613; Fluo-8 calcium fluorescence; inhibition, % at 5 µM; 330,000 tested, 0.43% active;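 active means inhibition above its plate's threshold, mean inhibition of all tested compounds on the plate plus 3 SD, cut at about 37% in these data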
V1aR counter: agonists of human V1a receptor, primary screen, counter-screen for OXTR agonist project, fluorescence, CHO-V1R cells; Vasopressin V1a receptor (Homo sapiens), P37288; activation, % at 3 µM; Fluo-8 calcium fluorescence, agonist mode; 0% DMSO, 100% 3 nM vasopressin; 320,000 tested, 0.25% active;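 active means activation above the mean activation of all tested compounds plus 3 SD, per screening run, cut at about 20% in these data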;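 further: signal is peak over basal fluorescence ratio across a 100 second FLIPR read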
CHO parental Ca: ATP-evoked calcium signal inhibitors, parental CHO, primary screen, counter-screen for OX1R antagonist project, cell-based, fluorescence, Fluo-8 calcium dye; parental CHO-K1, ATP-induced calcium, Fluo-8 fluorescence; inhibition, % at 5.6 µM; 330,000 tested, 0.63% active;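 active means inhibition above that plate's mean sample inhibition plus 3 SD, cut at about 26% in these data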
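Assay system: parental CHO cells; Read-out basis: percent inhibition of ATP-evoked calcium rise, normalized to controls; Benchmarks: ATP and no-ATP DMSO wells; Compound dosing: single nominal dose of 5.6 µM per compound; Signal: Fluo-8 calcium dye fluorescence; Also added: ATP as calcium-mobilizing challenge; Repeats: singlicate.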
OXTR potentiate: human OXTR potentiators, primary screen, fluorescence, CHO-OTR cells, Fluo-8 calcium | AID 2445, 2010 | activation, % at 3 µM | Fluo-8 calcium fluorescence, potentiator mode; 0% = oxytocin EC15, 100% = EC100 | Oxytocin receptor (Homo sapiens), P30559 | 320,000 tested, 0.061% active;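 active means activation above that plate's cutoff, the mean activation of tested compounds plus 3 SD, cut at about 6.6% in these data, passing the limit was not always enough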
Target sequence (P30559 whole entry, looked up): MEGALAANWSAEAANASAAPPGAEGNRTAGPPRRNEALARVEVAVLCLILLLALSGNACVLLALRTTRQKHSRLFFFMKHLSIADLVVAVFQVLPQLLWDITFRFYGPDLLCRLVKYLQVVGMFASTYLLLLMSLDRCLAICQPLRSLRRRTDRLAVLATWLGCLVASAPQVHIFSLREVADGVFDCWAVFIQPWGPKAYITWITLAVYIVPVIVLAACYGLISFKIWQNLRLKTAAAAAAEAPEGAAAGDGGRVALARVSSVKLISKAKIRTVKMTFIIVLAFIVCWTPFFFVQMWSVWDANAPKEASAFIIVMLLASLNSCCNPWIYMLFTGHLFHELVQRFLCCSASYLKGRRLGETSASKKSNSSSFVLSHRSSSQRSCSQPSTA
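System: human OTR in CHO cells; Also added: sub-maximal oxytocin, roughly EC15; Timing: compound 6 min at room temperature before oxytocin, 100 s read; Technique: Fluo-8 intracellular calcium fluorescence, ex 470-495, em 515-575 nm; Controls: oxytocin EC15 low and EC100 high; Replication: singlicate.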
OX1R antag-2: antagonists of human orexin 1 receptor (OX1R). AID 485270, 2010. OX1R-expressing cells, FRET antagonist read-out. inhibition, % at 6.6 µM. 330,000 tested, 1.8% active. Orexin/Hypocretin receptor type 1 (Homo sapiens), O43613; in the data active means inhibition mostly above about 38%, no sharp cut-off; inactive means mostly below about 40%
OXTR ag: human OXTR agonists, primary screen, fluorescence, CHO-OTR cells, Fluo-8 calcium | activation, % at 3 µM | Oxytocin receptor (Homo sapiens), P30559 | AID 2435, 2010 | Fluo-8 calcium fluorescence; normalized: DMSO 0%, oxytocin 100% | 320,000 tested, 0.32% active;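 active means activation above the mean of all tested compounds plus 3 SD, cutoff set per screening run, cut at about 20% in these data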;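 further: peak over basal fluorescence ratio from a 100 s FLIPR kinetic read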
Hits are given with their value; - = inactive.

SMILES	OX1R antag-1	V1aR counter	CHO parental Ca	OXTR potentiate	OX1R antag-2	OXTR ag
CSc1ccc(CN(C)C(=O)COc2ccc(C(=O)c3ccccc3)cc2)cc1	-	-	-	-	-	-
CC(C)CN(Cc1cc(=O)oc2cc3c(cc12)CCCC3)CC(C)C	-	-	-	-	-	-
Cc1cc(C)c(Cn2cnc(-c3ccc([N+](=O)[O-])cc3)c2)c(C)c1	-	-	-	-	-	-
O=C(COC(=O)C1CCN(S(=O)(=O)c2cccs2)CC1)Nc1ccc(F)cc1F	-	-	-	-	-	-
C/C(=N\Nc1ccc(S(N)(=O)=O)cc1[N+](=O)[O-])c1ccccc1O	-	-	-	-	-	-
COc1ccc(OCCCC(=O)OC(C)C(=O)Nc2ccc(NC(C)=O)cc2)cc1 (centres undefined)	-	-	-	-	-	-
CC1CN(C(=O)c2cc([N+](=O)[O-])cc([N+](=O)[O-])c2)CC(C)O1 (centres undefined)	-	-	-	-	62	-
O=C(NCC(c1ccc(F)cc1)N1CCOCC1)c1ccc([N+](=O)[O-])o1 (centres undefined)	-	-	-	-	47.8	-
COc1cc2sc3cc(NCCCN4CCOCC4)ccc3c(=O)c2cc1OC	-	-	-	-	63	-
CCOc1ccc(S(=O)(=O)N2CCCC2)cc1	-	-	-	-	-	-
Cc1ccc(COC(=O)c2ccc3ccccc3n2)cc1	-	-	-	-	-	-
Cc1ccc(NC(=O)COc2ccc(N(C)C(=O)C(C)(C)C)cc2)cc1S(=O)(=O)N1CCCCC1	73	-	78	-	-	-
CCOc1cc(C(=S)N2CCCC2)ccc1OCC(=O)Nc1c(C)cc(C)cc1C	-	-	-	-	66	-
O=C1N=C(N2CCOCC2)S/C1=C\c1ccncc1	-	-	-	-	39.1	-
Nc1ccc(-c2c3ccc(=O)cc-3oc3cc(O)ccc23)cc1C(=O)O	84	261	70	-	69	292
Cc1cc(SCC(N)=O)nc(SCC(=O)c2ccccc2)n1	-	-	-	-	-	-
CC(=O)Oc1cc(C(=O)OCC(=O)N2CCc3ccccc3C2)cc(OC(C)=O)c1OC(C)=O	-	-	-	-	-	-
Cc1ccc(C(=O)CSc2cc(C)nc(SCC(=O)c3ccccc3)n2)cc1	-	-	44	-	-	-
O=C(O)CN1C(=O)/C(=C/c2ccccc2Cl)Oc2ccccc21	-	-	-	-	-	-
COc1ccc(CNC(=O)COC(=O)c2cc(-c3cccs3)nc3ccccc23)cc1OC	-	-	-	-	48	-
Cc1cc(C)c(C(N)=O)c(SCC(=O)c2cc(C)n(-c3cc(C)on3)c2C)n1	-	-	31	-	-	-
COc1cccc(Nc2nc(C)cc(C)c2C(N)=O)c1	-	-	-	-	-	-
Cc1cccc(NC(=O)c2cccc(NS(=O)(=O)c3ccc(Cl)cc3)c2)c1	-	-	-	-	-	-
CCN1/C(=C/c2ccc3cccc(C)c3[n+]2CC)Sc2ccccc21	100	-	66	-	-	-
CN(C)c1ccc(/C=C(/C(=O)c2ccc(Cl)cc2Cl)n2cncn2)cc1	-	29	-	-	-	21
SMILES	OX1R antag-1	V1aR counter	CHO parental Ca	OXTR potentiate	OX1R antag-2	OXTR ag
O=C(CNC(=O)c1ccccc1F)OCCOc1cccc(Cl)c1	-	-	-	-	-	-
O=C(Nc1cc(F)ccc1F)C1CCCN1S(=O)(=O)c1cccc2nsnc12 (centres undefined)	-	-	-	-	69.6	-
CN(C(=O)COC(=O)CCC(=O)c1ccc(F)cc1)C1CCCCC1	-	-	-	-	-	-
CC(C)NC(=O)COc1nncc2ccccc12	-	-	-	-	-	-
CSC1=C(C#N)C(c2ccccc2Cl)C(C(=O)c2cccs2)C(O)(C(F)(F)F)N1 (centres undefined)	-	-	-	-	62.4	-
CS(=O)(=O)N1N=C(c2ccco2)CC1c1ccc(Cl)cc1 (centres undefined)	-	-	-	-	-	-
CCN(Cc1ccccc1)C(=O)COC(=O)c1cc(S(=O)(=O)Nc2ccccc2OC)ccc1O	-	-	-	-	-	-
Cc1ccccc1CN1[C@@H](CC2CCCCC2)COCCS1(=O)=O	-	-	-	-	68	-
NCCCn1c(C(=O)c2ccc(Cl)cc2)c2ccc([N+](=O)[O-])cc2[n+]1[O-]	-	-	-	-	-	-
Cc1c(NC(=O)COC(=O)CSc2ccc(C(N)=O)cc2[N+](=O)[O-])c(=O)n(-c2ccccc2)n1C	-	-	-	-	71	-
COC(=O)C1CCN(C(=O)COC(=O)CSc2ccc(C(N)=O)cc2[N+](=O)[O-])CC1	-	-	-	-	37	-
CCN1CCN(c2ccc(S(=O)(=O)N3CCCCC3)cc2NC(=O)c2cccc(OC(F)F)c2)CC1	-	-	-	-	-	-
CCCc1cc(=O)oc2cc(C)cc(O)c12	-	-	-	-	-	-
CC(C)Cc1ccc(C(C)C(=O)Nc2cccnc2)cc1 (centres undefined)	90	43	69	-	-	46
Cc1cc(Br)ccc1OCC(=O)N(Cc1nc(-c2ccccc2)no1)C(C)C	-	-	-	-	56	-
C/C(=N\Nc1ccc(S(N)(=O)=O)cc1[N+](=O)[O-])c1ccco1	-	-	-	-	40.6	-
O=C(CN1C(=O)C(=O)N(C2CCCC2)C1=O)Nc1ccccc1OC(F)F	-	-	-	-	-	-
CCCCn1c(SCc2nc(N)nc(Nc3ccccc3C)n2)nc2ccccc2c1=O	-	-	-	-	71	-
Cc1cc(C)c(S(=O)(=O)Nc2cc(SCC(=O)O)c(O)c3ccccc23)cc1C	-	-	-	-	58.1	-
O=C(NC1CCCC1)C(c1cccnc1)N(CCc1ccccc1)C(=O)c1ccco1 (centres undefined)	-	-	-	-	57	-
Cc1ccnc(NC(=O)Nc2ccc3c(c2)OCO3)c1	-	-	-	-	-	-
O=C(Nc1ncn[nH]1)c1cccc(S(=O)(=O)N2CCOCC2)c1	-	-	-	-	-	-
